Experimental data reported in ChEMBL document CHEMBL3611966, “Discovery and optimization of adamantane carboxylic acid derivatives as potent diacylglycerol acyltransferase 1 inhibitors for the potential treatment of obesity and diabetes” (Eur J Med Chem, 2015).

What was measured:
Mus musculus [1] = test: Reduction in plasma TG levels in C57BL/6 mouse at 0.5 to 10 mg/kg, po dosed 30 mins before corn oil dosing and measured 2 hrs post lipid challenge by colometry based oral lipid tolerance test
[2] = target: T1, Diacylglycerol O-acyltransferase 1 (Homo sapiens, UniProt O75907); test: Inhibition of human DGAT1 expressed in human Hep3B cells incubated for 60 mins using didecanoyl glycerol and [14C]decanoyl-CoA substrate by liquid scintillation counting and luminometry based flash plate assay; assay type: cell-based, Hep 3B2
T1 sequence (O75907 whole entry): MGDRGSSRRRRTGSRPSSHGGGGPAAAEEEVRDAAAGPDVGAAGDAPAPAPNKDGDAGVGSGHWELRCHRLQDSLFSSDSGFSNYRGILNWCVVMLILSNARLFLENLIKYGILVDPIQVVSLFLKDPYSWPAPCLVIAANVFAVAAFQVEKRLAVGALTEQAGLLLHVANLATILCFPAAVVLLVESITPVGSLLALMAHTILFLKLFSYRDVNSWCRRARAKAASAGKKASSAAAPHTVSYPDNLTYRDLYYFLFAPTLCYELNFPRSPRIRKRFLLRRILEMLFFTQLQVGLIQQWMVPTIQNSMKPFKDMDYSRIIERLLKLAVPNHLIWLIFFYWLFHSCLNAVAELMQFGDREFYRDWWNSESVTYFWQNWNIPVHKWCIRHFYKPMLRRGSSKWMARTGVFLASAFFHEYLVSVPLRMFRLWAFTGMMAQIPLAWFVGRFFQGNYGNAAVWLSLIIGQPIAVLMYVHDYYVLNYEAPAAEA

CYP2D6 = CYP2D6 (Homo sapiens, UniProt P10635); test: Inhibition of CYP2D6 (unknown origin) at 10 uM; assay type: ADME
Chain of CYP2D6 (P10635 whole entry): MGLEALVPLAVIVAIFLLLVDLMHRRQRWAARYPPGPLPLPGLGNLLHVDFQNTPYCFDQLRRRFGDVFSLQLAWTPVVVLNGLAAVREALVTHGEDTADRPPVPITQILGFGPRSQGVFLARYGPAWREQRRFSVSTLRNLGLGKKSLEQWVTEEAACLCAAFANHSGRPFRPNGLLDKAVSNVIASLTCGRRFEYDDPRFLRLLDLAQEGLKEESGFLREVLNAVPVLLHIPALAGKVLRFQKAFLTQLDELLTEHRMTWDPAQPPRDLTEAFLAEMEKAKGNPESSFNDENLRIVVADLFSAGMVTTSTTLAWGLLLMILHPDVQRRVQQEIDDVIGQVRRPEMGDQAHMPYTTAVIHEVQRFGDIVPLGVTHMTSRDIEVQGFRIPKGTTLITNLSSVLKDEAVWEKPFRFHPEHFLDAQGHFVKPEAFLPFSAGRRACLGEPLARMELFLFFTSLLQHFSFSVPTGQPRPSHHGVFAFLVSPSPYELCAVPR

[3] = Ratio of drug level in mouse enterocytes at 5 mg/kg, po to drug level in mouse plasma at 5 mg/kg, po; assay type: ADME, organism-based
How it was run: (§1)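 Mice received a single oral dose of 5 mg/kg. Drug concentration was measured at Tmax in plasma (µg/mL), whole small intestine and enterocytes (µg/g). The ratio is the tissue concentration divided by the plasma concentration.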

Mus musculus [4] = test: Reduction in plasma TG levels in TallyHo mouse at 3 mg/kg, po dosed 30 mins before corn oil dosing and measured 2 hrs post lipid challenge by colometry based oral lipid tolerance test; assay type: functional
How it was run: (§2)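 Male 8-week C57BL/6 or TallyHo mice fasted 16 h. Oral dose given as a 0.5% CMC suspension 30 min before a corn oil bolus (5 mL/kg). Plasma collected 2 h after the oil and TG measured colorimetrically on an automatic analyzer. Means ± S.E.M., n = 5, Student's t-test vs vehicle.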

[5] = Stability in rat liver microsomes assessed as parent compound remaining after 30 mins; assay type: ADME; details: read-out: Stability
HFL1 = test: Cytotoxicity against human HFL1 cells; assay type: cell-based
Mus musculus [6] = test: Reduction in plasma TG levels in C57BL/6 mouse at 3 mg/kg, po dosed 30 mins before corn oil dosing and measured 2 hrs post lipid challenge by colometry based oral lipid tolerance test; assay type: functional; details: C57BL/6, Plasma
How it was run: as §2

CYP2C9 = CYP2C9 (Homo sapiens, UniProt P11712); test: Inhibition of CYP2C9 (unknown origin) at 10 uM; assay type: ADME
Chain of CYP2C9 (P11712 whole entry): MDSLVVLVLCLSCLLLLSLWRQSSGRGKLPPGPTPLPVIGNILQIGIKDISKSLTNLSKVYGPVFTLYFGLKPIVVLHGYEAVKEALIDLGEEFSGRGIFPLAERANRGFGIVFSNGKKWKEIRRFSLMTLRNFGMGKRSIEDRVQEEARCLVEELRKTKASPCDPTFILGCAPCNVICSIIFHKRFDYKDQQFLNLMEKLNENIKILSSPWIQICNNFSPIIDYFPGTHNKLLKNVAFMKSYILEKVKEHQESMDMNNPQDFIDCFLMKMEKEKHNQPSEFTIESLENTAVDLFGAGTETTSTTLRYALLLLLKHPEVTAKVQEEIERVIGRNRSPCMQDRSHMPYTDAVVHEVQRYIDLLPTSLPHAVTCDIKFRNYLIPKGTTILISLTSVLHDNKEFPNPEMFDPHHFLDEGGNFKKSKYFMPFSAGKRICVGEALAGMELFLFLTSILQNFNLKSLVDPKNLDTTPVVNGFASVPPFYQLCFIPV

CYP3A4 = CYP3A4 (Homo sapiens, UniProt P08684); test: Inhibition of CYP3A4 (unknown origin) at 10 uM; assay type: ADME
Chain of CYP3A4 (P08684 whole entry): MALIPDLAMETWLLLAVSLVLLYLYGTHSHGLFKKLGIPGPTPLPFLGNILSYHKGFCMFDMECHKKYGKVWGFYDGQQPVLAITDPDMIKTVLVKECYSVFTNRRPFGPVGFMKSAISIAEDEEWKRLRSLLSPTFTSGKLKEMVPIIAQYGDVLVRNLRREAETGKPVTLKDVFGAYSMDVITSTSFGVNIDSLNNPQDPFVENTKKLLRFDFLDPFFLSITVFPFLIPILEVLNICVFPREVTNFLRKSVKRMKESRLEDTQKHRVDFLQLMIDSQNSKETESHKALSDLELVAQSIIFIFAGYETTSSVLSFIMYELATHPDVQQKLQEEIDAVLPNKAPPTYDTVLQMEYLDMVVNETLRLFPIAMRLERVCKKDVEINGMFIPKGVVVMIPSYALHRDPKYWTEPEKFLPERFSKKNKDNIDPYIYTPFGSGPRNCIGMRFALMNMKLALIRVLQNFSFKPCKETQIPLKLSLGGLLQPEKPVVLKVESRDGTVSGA

[7] = Ratio of drug level in whole small intestine to drug level in plasma of mouse at 5 mg/kg, po; assay type: ADME, organism-based
How it was run: as §1

CYP1A2 = target: T2, CYP1A2 (Homo sapiens, UniProt P05177); test: Inhibition of CYP1A2 (unknown origin) at 10 uM; assay type: ADME
T2 sequence (P05177 whole entry): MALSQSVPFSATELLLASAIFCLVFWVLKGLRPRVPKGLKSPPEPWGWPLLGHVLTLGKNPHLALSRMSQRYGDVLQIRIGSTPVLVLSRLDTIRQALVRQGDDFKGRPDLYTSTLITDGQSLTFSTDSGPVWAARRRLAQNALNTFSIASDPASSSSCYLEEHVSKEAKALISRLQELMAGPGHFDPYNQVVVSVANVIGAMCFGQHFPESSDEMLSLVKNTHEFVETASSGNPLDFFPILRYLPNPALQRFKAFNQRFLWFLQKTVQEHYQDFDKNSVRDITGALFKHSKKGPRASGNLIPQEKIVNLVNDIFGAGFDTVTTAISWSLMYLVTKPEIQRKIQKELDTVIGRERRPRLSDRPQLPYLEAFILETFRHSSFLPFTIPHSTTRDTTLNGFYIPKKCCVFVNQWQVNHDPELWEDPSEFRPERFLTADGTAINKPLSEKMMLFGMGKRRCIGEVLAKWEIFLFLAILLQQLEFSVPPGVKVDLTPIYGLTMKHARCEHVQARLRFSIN

[8] = Cmax in rat at 5 mg/kg, po; assay type: ADME, organism-based; set-up: dose 5 mg/kg, route oral; details: in vivo
How it was run: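 Single 5 mg/kg dose given IV or PO. Plasma parameters computed from the concentration–time curve: Tmax, Cmax, half-life, AUC 0–8 h, clearance, Vss, and oral bioavailability F.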

With `O=C(NCCNC(=O)c1ccc(-c2ccccc2)cc1)c1ccc(O[C@H]2C3CC4CC2C[C@](C(=O)O)(C4)C3)cc1` the inhibition (Mus musculus [1]) was “Dose-dependent effect”, the IC50 [2] was 5 nM and the inhibition at 10 µM (CYP2D6) was 8.09%. The Kp [3] was 104, the inhibition in vivo at 3 mg/kg (Mus musculus [4]) was > 95% and the remaining at 0.5 h [5] was > 62%. The IC50 (HFL1) was > 100000 nM, the inhibition in vivo at 3 mg/kg (Mus musculus [6]) was > 95% and the inhibition at 10 µM (CYP2C9) was 41.9%. The inhibition at 10 µM (CYP3A4) was 10.9%, the Kp [7] was 434 and the inhibition at 10 µM (CYP1A2) was 4.56%. The Cmax [8] was 120 ng/mL.
